# Legend:
# [1] = target: T1, Sphingosine kinase 2 (Homo sapiens) (UniProt Q9NRA0); assay: Inhibition of human recombinant SphK2 remaining enzyme activity at 1 uM using sphingosine as substrate incubated for 20 mins by scintillation counting analysis in presence of [gamma-32P]ATP
# T1 sequence (whole entry): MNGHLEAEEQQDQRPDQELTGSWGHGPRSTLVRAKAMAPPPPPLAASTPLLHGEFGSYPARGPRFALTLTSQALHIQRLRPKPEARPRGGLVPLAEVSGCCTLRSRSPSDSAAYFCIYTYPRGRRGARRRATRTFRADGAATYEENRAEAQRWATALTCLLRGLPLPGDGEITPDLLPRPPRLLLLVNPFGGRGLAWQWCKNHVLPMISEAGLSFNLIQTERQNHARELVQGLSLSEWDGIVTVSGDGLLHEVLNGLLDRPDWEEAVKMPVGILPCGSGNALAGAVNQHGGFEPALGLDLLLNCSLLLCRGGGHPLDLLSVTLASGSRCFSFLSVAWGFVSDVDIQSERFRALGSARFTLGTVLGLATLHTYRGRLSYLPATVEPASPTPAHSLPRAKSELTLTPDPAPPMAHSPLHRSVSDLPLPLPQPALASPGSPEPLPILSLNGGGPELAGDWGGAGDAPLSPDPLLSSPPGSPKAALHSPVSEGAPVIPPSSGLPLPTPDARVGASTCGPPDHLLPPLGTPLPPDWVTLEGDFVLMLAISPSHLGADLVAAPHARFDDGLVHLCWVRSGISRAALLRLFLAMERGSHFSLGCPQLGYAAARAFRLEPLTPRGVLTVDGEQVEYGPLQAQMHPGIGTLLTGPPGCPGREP
# [2] = species on record: Homo sapiens; assay: Selectivity ratio of Ki for human recombinant SphK1 to Ki for human recombinant SphK2
# Procedure, shortened: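 Recombinant human SphK1 and SphK2. Inhibitory constants came from kinetic analysis of S1P production, with sphingosine concentration varied and ATP held at a fixed concentration, run with and without inhibitor. Selectivity was taken as the ratio of the two enzymes' constants.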
# [3] = target: Sphingosine kinase 1 (Homo sapiens, UniProt Q9NYA1); assay: Inhibition of human recombinant SphK1 using sphingosine as substrate incubated for 20 mins by scintillation counting analysis in presence of [gamma-32P]ATP
# [4] = target: T2, Sphingosine kinase 2 (Homo sapiens, UniProt Q9NRA0); assay: Inhibition of human recombinant SphK2 using sphingosine as substrate incubated for 20 mins by scintillation counting analysis in presence of [gamma-32P]ATP
# T2 sequence (Q9NRA0 whole entry): T1 sequence (whole entry)
# Chain of Sphingosine kinase 1 (Q9NYA1 whole entry): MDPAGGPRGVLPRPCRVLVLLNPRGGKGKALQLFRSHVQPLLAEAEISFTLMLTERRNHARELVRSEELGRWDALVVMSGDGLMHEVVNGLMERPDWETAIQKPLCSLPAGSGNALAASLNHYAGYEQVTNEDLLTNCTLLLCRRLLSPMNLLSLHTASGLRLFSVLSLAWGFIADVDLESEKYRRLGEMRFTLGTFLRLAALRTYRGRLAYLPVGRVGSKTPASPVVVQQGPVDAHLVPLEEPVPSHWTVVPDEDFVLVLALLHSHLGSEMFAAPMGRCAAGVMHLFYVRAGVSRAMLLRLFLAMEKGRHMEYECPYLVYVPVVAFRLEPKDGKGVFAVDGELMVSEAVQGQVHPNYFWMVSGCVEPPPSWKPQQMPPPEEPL
Activity [1] [%],Ratio Ki [2],Ki [3] [nM],Ki [4] [nM],SMILES
77,–,–,–,N=C(N)N1CCC[C@H]1c1nc(-c2ccc3cc(OCC(=O)c4ccc(-c5ccccc5)cc4)ccc3c2)no1
94,–,–,–,Cc1ccc(COc2ccc3cc(-c4noc([C@@H]5CCCN5C(=N)N)n4)ccc3c2)cc1
97,–,–,–,N=C(N)N1CCC[C@H]1c1nc(-c2ccc3cc(OCc4ccccc4)ccc3c2)no1
74,–,–,–,CC(C)COc1ccc2cc(-c3noc([C@@H]4CCCN4C(=N)N)n3)ccc2c1
30,–,–,–,N=C(N)N1CCC[C@H]1c1nc(-c2ccc3cc(OCCc4ccc(C(F)(F)F)cc4)ccc3c2)no1
64,> 2.6,> 10000,3800,CCCCCCOc1ccc2cc(-c3noc([C@@H]4CCCN4C(=N)N)n3)ccc2c1
61,–,–,1400,CCCCCCCCc1ccc(-c2noc([C@@H]3CCCN3C(=N)N)n2)cc1
53,0.9,930,980,CC(C)COc1ccc2cc(-c3noc([C@@H]4[C@@H](O)CCN4C(=N)N)n3)ccc2c1
35,–,–,–,N=C(N)N1CCC[C@H]1c1nc(-c2ccc3cc(OCc4ccc(Br)cc4)ccc3c2)no1
103,–,–,–,N=C(N)N1CCC[C@H]1c1nc(-c2ccc3cc(OCC(=O)c4ccccc4)ccc3c2)no1

# The next lines start with the molecule.
SMILES,Activity [1] [%],Ratio Ki [2],Ki [3] [nM],Ki [4] [nM]
N=C(N)N1CCC[C@H]1c1nc(-c2ccc3cc(OCCc4ccccc4C(F)(F)F)ccc3c2)no1,47,–,–,–
N#Cc1ccc(COc2ccc3cc(-c4noc([C@@H]5CCCN5C(=N)N)n4)ccc3c2)cc1,43,–,–,–
CCCCCOc1ccc2cc(-c3noc([C@@H]4[C@@H](O)CCN4C(=N)N)n3)ccc2c1,46,0.8,730,900
N=C(N)N1CCC[C@H]1c1nc(-c2ccc3cc(OCc4ccc(Cl)cc4)ccc3c2)no1,56,–,–,–
COCCCOc1ccc2cc(-c3noc([C@@H]4CCCN4C(=N)N)n3)ccc2c1,109,–,–,–
N=C(N)N1CCC[C@H]1c1nc(-c2ccc3cc(OCc4ccc(-c5ccccc5)cc4)ccc3c2)no1,51,–,–,–
CCCCCCCOc1ccc2cc(-c3noc([C@@H]4CCCN4C(=N)N)n3)ccc2c1,83,–,–,–
N=C(N)N1CCC[C@H]1c1nc(-c2ccc3cc(OCc4cccc(C(F)(F)F)c4)ccc3c2)no1,81,–,–,–
COCCOc1ccc2cc(-c3noc([C@@H]4CCCN4C(=N)N)n3)ccc2c1,118,–,–,–
CC1(C)CCC(C)(C)c2cc(COc3ccc4cc(-c5noc([C@@H]6CCCN6C(=N)N)n5)ccc4c3)ccc21,104,–,–,–
CCCCCOc1ccc2cc(-c3noc([C@@H]4CCCN4C(=N)N)n3)ccc2c1,51,7.3,7200,980
N=C(N)N1CCC[C@H]1c1nc(-c2ccc3cc(O)ccc3c2)no1,106,–,–,–
N=C(N)N1CCC[C@H]1c1nc(-c2ccc3cc(OCc4ccc(C(F)(F)F)cc4)ccc3c2)no1,42,–,–,1020
N=C(N)N1CCC[C@H]1c1nc(-c2ccc3cc(OCC(=O)c4ccc(C(F)(F)F)cc4)ccc3c2)no1,65,–,–,–
N=C(N)N1CCC[C@H]1c1nc(-c2ccc3cc(OCCc4cccc(C(F)(F)F)c4)ccc3c2)no1,34,–,–,–
N=C(N)N1CCC[C@H]1c1nc(-c2ccc3cc(OCc4cccc(Cl)c4)ccc3c2)no1,46,–,–,–
Cc1ccc(S(=O)(=O)Oc2ccc3cc(-c4noc([C@@H]5CCCN5C(=N)N)n4)ccc3c2)cc1,89,–,–,–
N=C(N)N1CCC[C@H]1c1nc(-c2ccc3cc(OCC4CCCC4)ccc3c2)no1,57,–,–,–
N=C(N)N1CCC[C@H]1c1nc(-c2ccc3cc(OCc4cccc(Br)c4)ccc3c2)no1,49,–,–,–
CCCCOc1ccc2cc(-c3noc([C@@H]4CCCN4C(=N)N)n3)ccc2c1,69,–,–,–
